What was measured:
[1] = system: A549; assay: Antiproliferative activity against human A549 cells after 48 hrs by MTT assay; format: functional, cell-based; conditions: A549, 48 h
Method in brief: (§1)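 MTT viability read-out; cells cultured in DMEM and exposed to compound for 48 h. IC50 taken as the concentration giving 50% inhibition of tumour cell proliferation.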

[2] = system: HeLa; assay: Antiproliferative activity against human HeLa cells after 48 hrs by MTT assay; format: functional, cell-based; method in brief: as §1
[3] = Inhibition of tubulin polymerization at 3 uM
Method in brief: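 Reaction started by GTP addition and run protected from light at 37 °C. Polymerization followed as fluorescence increase at 360/420 nm excitation/emission. Percent inhibition calculated relative to untreated control.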

[4] = system: HT-29; assay: Antiproliferative activity against human HT-29 cells after 48 hrs by MTT assay; format: functional, cell-based; conditions: HT-29, 48 h; method in brief: as §1
[5] = Inhibition of tubulin polymerization at 30 uM
Method in brief: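 GTP addition starts the reaction, run protected from light at 37 °C. Polymerization followed as fluorescence increase at 360/420 nm excitation/emission; % inhibition calculated against untreated control.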

| SMILES | IC50 [1] [µM] | IC50 [2] [µM] | inhibition [3] [%] | IC50 [4] [µM] | inhibition [5] [%] |
| --- | --- | --- | --- | --- | --- |
| COc1cc2c(c(OC)c1OC)-c1ccc(OC)c(=O)cc1[C@@H](NC(C)=O)CC2 [COLCHICINE] | < 1 | < 1 | 53.8 | < 1 | – |
| CCCCCCc1cn(CC(=O)c2ccccc2)nn1 | > 300 | > 300 | – | > 300 | – |
| Cc1ccc(C(=O)Cn2cc(-c3ccccc3)nn2)cc1 | > 300 | > 300 | – | > 300 | – |
| COc1cc([C@@H]2c3cc4c(cc3[C@H](O)[C@H]3COC(=O)[C@H]23)OCO4)cc(OC)c1OC | – | – | 58.1 | – | – |
| O=C(Cn1cc(-c2ccccc2)nn1)c1ccc(Cl)cc1 | > 300 | > 300 | – | > 300 | – |
| Cc1cc(C)c(-c2cn(CC(=O)c3ccccc3)nn2)cc1C | 91 | > 300 | – | 190 | 6.6 |
| COc1ccc(C(=O)Cn2cc(-c3ccccc3)nn2)cc1 | > 300 | > 300 | – | 49 | 14.1 |
| COc1ccc2cc(-c3cn(CC(=O)c4ccccc4)nn3)ccc2c1 | > 300 | > 300 | – | > 300 | – |
| CCCCCc1ccc(-c2cn(CC(=O)c3ccccc3)nn2)cc1 | > 300 | > 300 | – | > 300 | – |
| O=C(Cn1cc(-c2ccsc2)nn1)c1ccccc1 | 260 | > 300 | – | > 300 | – |
| Cc1ccc(-c2cn(CC(=O)c3ccccc3)nn2)cc1 | 292 | > 300 | – | 238 | 2.8 |
| CC(C(=O)c1ccccc1)n1cc(-c2ccccc2)nn1 (configuration not stated) | > 300 | > 300 | – | > 300 | – |
| O=C(Cn1cc(-c2ccccn2)nn1)c1ccccc1 | > 300 | > 300 | – | > 300 | – |
| O=C(Cn1cc(-c2ccccc2)nn1)c1ccccc1 | > 300 | > 300 | – | > 300 | – |
| COc1ccc(-c2cn(CC(=O)c3ccccc3)nn2)cc1 | 187 | > 300 | – | > 300 | – |
| CCC(C(=O)c1ccccc1)n1cc(-c2ccccc2)nn1 (configuration not stated) | 26 | 155 | – | 116 | 19.3 |
| O=C(Cn1cc(CO)nn1)c1ccccc1 | > 300 | > 300 | – | > 300 | – |
| O=C(Cn1cc(-c2ccccc2)nn1)c1ccc(Br)cc1 | > 300 | > 300 | – | > 300 | – |

Source: ChEMBL document CHEMBL1275319, “Synthesis and cytotoxicity evaluation of novel 1,4-disubstituted 1,2,3-triazoles via CuI catalysed 1,3-dipolar cycloaddition” (Eur J Med Chem, 2010)
